SENP7 inh – SENP7 protease inhibitors, primary screen, biochemical, luminescence, uHTS | recombinant SENP7, Z-RLRGG-aminoluciferin luminescence, 40 min | 330,000 compounds, 1.5% hits | Sentrin-specific protease 7 (Homo sapiens), Q9BQF6 | inhibition, % at 5 µM;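 active = inhibition above about 50% at the single test dose, limit read from the data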
SENP6 block – SENP6 protease inhibitors, primary screen, biochemical, luminescence, uHTS; Sentrin-specific protease 6 (Homo sapiens), Q9GZR1; Recombinant SENP6 catalytic domain, aminoluciferin luminescence; inhibition, % at 10 µM; 330,000 compounds, 1.8% hits;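 active = inhibition above about 50% at the single tested dose, limit read from the data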
Target sequence (Q9GZR1 628-1112 limits assumed): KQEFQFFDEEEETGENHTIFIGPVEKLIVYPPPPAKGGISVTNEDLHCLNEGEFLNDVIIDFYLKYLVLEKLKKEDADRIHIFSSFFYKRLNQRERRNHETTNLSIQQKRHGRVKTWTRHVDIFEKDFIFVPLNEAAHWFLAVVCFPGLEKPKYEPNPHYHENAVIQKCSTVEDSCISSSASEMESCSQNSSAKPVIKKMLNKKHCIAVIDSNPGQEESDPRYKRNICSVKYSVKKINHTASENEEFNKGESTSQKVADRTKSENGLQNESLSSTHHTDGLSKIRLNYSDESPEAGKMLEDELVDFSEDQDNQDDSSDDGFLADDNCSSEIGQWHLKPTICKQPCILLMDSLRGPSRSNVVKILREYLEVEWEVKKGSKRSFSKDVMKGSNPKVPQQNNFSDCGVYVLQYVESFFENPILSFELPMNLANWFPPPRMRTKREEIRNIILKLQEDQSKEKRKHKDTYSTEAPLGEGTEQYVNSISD
SENP8 block-1 – SENP8 protease inhibitors, primary screen, biochemical, luminescence. Sentrin-specific protease 8 (Homo sapiens), Q96LD8. purified SENP8, Z-RLRGG-aminoluciferin cleavage. inhibition, % at 10 µM. 330,000 compounds, 1.2% hits. AID 2540, 2010; in the data active = inhibition above about 50%
SENP8 block-2 – human SENP8 protease inhibitors, primary screen, biochemical, fluorescence, Nedd8 protein substrate, uHTS; recombinant SENP8; 360,000 compounds, 0.64% hits; inhibition, % at 20 µM; Sentrin-specific protease 8 (Homo sapiens), Q96LD8; in the data active = inhibition mostly above about 40%, no sharp cut-off; inactive = mostly below about 27%
Platelet DG rel – inhibitors of platelet dense granule secretion, primary screen, cell-based, MLPCN, human platelets | 300,000 compounds, 0.22% hits | human platelet-rich plasma, SFLLRN dense granule ATP release, luminescence | inhibition, %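 (compounds screened at 7.5 µM in platelet-rich plasma)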;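 active = mean replicate score, as percent of positive control, at or above 50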
SENP1 FRET inh – human SENP1 catalytic domain inhibitors, primary screen, biochemical, FRET, uHTS | 360,000 compounds, 0.21% hits | inhibition, % at 10 µM | Sentrin-specific protease 1 (Homo sapiens), Q9P0U3 | AID 624204, 2012 | recombinant SENP1 catalytic domain, CyPet-SUMO1-YPet FRET cleavage;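 active = inhibition at least 30% at 10 µM, raw YFP signal under a set limit, fluorescence ratio 0.5 to 1.5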
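Assay system – human recombinant His6-tagged SENP1 catalytic domain enzyme · Input – SENP1 enzyme, 20 pM final · Buffer or medium – Tris pH 8 buffer plus EDTA, NaCl, BME, BSA, NP40, catalase · Schedule – 50 min reaction at room temperature · Technique – FRET read of cyan and yellow fluorescence · Control set – no-enzyme wells low, DMSO-plus-enzyme wells high control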
SENP8 conf – SENP8 protease inhibitors, retest, confirmation, biochemical, luminescence, single concentration; shares compounds with SENP7 inh; Recombinant SENP8, Z-RLRGG-aminoluciferin luminescence, 60 min; inhibition, % at 12.5 µM; 6,200 compounds, 40% hits; AID 488912, 2010;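 active = mean inhibition across replicates above about 50%, limit read from the data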
SENP6 conf – SENP6 protease inhibitors, confirmation, biochemical, luminescence, single concentration | inhibition, % at 12.5 µM | shares compounds with SENP7 inh | 6,200 compounds, 58% hits | recombinant SENP6, Z-RLRGG-aminoluciferin luminescence
SENP7 confirm – SENP7 protease inhibitors, retest, confirmation, biochemical, luminescence, single concentration; AID 488917, 2010; recombinant SENP7, Z-RLRGG-aminoluciferin luminescence, 40 min; inhibition, % at 12.5 µM; 6,200 compounds, 69% hits; shares compounds with SENP7 inh
Casp3 SENP sel – caspase-3 protease inhibitors, confirmation, selectivity assay for SENP inhibitor project, biochemical, single concentration; 6,200 compounds, 60% hits; purified caspase-3, Z-DEVD-aminoluciferin luminescence, 60 min; shares compounds with SENP7 inh; inhibition, % at 12.5 µM;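 active = mean inhibition above about 50%, limit read from the data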
SENP luc ctr – luminescence interference (SENP counter-screen); shares compounds with SENP7 inh; Pre-incubated SENP8/Z-RLRGG-aminoluciferin, luciferase luminescence interference; inhibition, % at 12.5 µM; 6,200 compounds, 39% hits;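 active = mean inhibition above about 50% when retested at one dose, limit read from the data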
Large screens that a line does not name were inactive (follow-up assays come after a bar, where shown). An excerpt weighted towards active compounds, which were near 2.6% of everything screened.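 The calls were made as follows, unless noted: active = mean inhibition above about 50% in the one-dose retest (limit read from the data); inactive = the rest.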

CC(=O)N(O)c1ccc(C=Cc2ccccc2)cc1	none (no result: SENP7 inh, SENP6 block, SENP8 block-1, Platelet DG rel)
N#C/C(=C/c1ccc(N2CCOCC2)c([N+](=O)[O-])c1)C(N)=O	SENP7 inh 90 | SENP8 conf inactive | SENP6 conf inactive | SENP7 confirm inactive | Casp3 SENP sel inactive | SENP luc ctr inactive
CN(CCO)c1nc(N)c2c(N)nc3c(c2c1C#N)CC(=O)N3Cc1cccs1	SENP6 block 73.9 | SENP8 conf inactive | SENP6 conf inactive | SENP7 confirm inactive | Casp3 SENP sel inactive | SENP luc ctr inactive
COc1ccc(C)cc1N1CC(C(=O)Nc2ccccc2C(=O)NC2CC2)CC1=O (stereo unspecified)	none (no result: Platelet DG rel)
O=c1c2ccccc2cnn1-c1ccc(Br)cc1	SENP7 inh 66, SENP6 block 58 | SENP8 conf inactive | SENP6 conf inactive | SENP7 confirm 67 | Casp3 SENP sel 67 | SENP luc ctr inactive
O=C(CSc1ncccc1-c1nc2ccccc2[nH]1)NCc1ccco1	none
CCSc1nsc(NC(=O)Nc2ccccc2F)n1	SENP6 block 65 | SENP8 conf inactive | SENP6 conf inactive | SENP7 confirm 79 | Casp3 SENP sel inactive | SENP luc ctr inactive
Cc1ccc(NC(=O)Nc2cccc(F)c2)nc1	SENP7 inh 52.6, SENP6 block 51.9 | SENP8 conf inactive | SENP6 conf inactive | SENP7 confirm inactive | Casp3 SENP sel inactive | SENP luc ctr inactive
N/C(=N\OC(=O)/C=C/c1ccccc1Cl)c1ccccn1	SENP7 inh 88.9, SENP6 block 94.8, SENP8 block-1 85.7 | SENP8 conf 90.7 | SENP6 conf 90.1 | SENP7 confirm 100.1 | Casp3 SENP sel 85.3 | SENP luc ctr 87.5
N/C(=N\N=C\c1cccc(O)c1)c1nonc1N	SENP7 inh 97, SENP6 block 95, SENP8 block-1 95, Platelet DG rel 70 | SENP8 conf 97 | SENP6 conf 99 | SENP7 confirm 102 | Casp3 SENP sel 98 | SENP luc ctr 94
CCOC(=O)c1sc(NC(=O)c2cncc(Br)c2)nc1C	none (no result: SENP7 inh, SENP6 block, SENP8 block-1, SENP8 block-2, SENP1 FRET inh)
CCOC(=O)Cn1c2ccccc2c2nc(C)sc21	none
O=C1C=C(C#Cc2ccccc2)C[C@@H](c2ccc(F)cc2)C1	none (no result: SENP7 inh, SENP6 block, SENP8 block-1, Platelet DG rel)
COc1ccc(NC(=O)C2(C)Cc3c(-c4cccc(C(N)=O)c4)ccnc3O2)cn1 (stereo unspecified)	none (no result: SENP7 inh, SENP6 block, SENP8 block-1, Platelet DG rel)
COc1ccc(S(=O)(=O)N2C[C@@H](O)COC[C@@H]3O[C@H](CC(=O)NCCCN4CCOCC4)CC[C@H]32)cc1	none (no result: SENP7 inh, SENP6 block, SENP8 block-1, Platelet DG rel)

Compound activity (PubChem)
